Laboratory results published in ChEMBL document CHEMBL5357066, “Development of Novel Membrane Disrupting Lipoguanidine Compounds Sensitizing Gram-Negative Bacteria to Antibiotics” (ACS Med Chem Lett, 2024).
Activity calls are given as the source filed them.

Columns and labels:
Klebsiella pneumoniae [1] = experiment: Potentiation of doxycycline induced antibacterial activity against Klebsiella pneumoniae NCTC 13368; type: functional, organism-based
[2] = Toxicity in Galleria mellonella larvae assessed as reduction in animal survival at 10 to 50 mg/kg measured for 120 hrs; type: organism-based; conditions: in vivo, dose 10-50 mg/kg
How it was run: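 Wax moth larvae, assumed 300 mg mean weight with 50 µL haemolymph, 10 per group. Each was injected via the front proleg with 10 µL of compound at 50, 20 or 10 mg/kg, or PBS only. Larvae were held at 37 °C for 5 days and scored live/dead every 24 h; dead meant no response to physical stimuli.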

Cell membrane [3] = experiment: Induction of outer membrane permeabilization in Pseudomonas aeruginosa PAO1 assessed as increase fluorescence intensity by measuring NPN uptake factor measured immediately for 2 hrs by fluorescence based analysis; type: subcellular
How it was run: (§1)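 NPN outer-membrane uptake. Overnight TSB cultures (37 °C, 200 rpm) were subcultured 1:20 for 2 h to mid-log, washed, and resuspended in 5 mM HEPES with 5 mM glucose, pH 7.2. Cells were mixed with assay buffer containing 10 µM NPN, then with compound, polymyxin B (positive control) or buffer. Fluorescence (ex 350, em 420 nm) was monitored immediately for 2 h.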

Escherichia coli [4] = experiment: Potentiation of doxycycline induced antibacterial activity against Escherichia coli NCTC 12923; type: functional, organism-based
Pseudomonas aeruginosa [5] = experiment: Potentiation of doxycycline induced antibacterial activity against Pseudomonas aeruginosa NCTC 13437; type: functional, organism-based
Cell membrane [6] = experiment: Induction of outer membrane permeabilization in Pseudomonas aeruginosa NCTC 13437 assessed as increase fluorescence intensity by measuring NPN uptake factor measured immediately for 2 hrs by fluorescence based analysis; type: subcellular; how it was run: as §1
Acinetobacter baumannii [7] = experiment: Synergistic antibacterial activity against Acinetobacter baumannii AYE assessed as reduction in rifampicin MIC at 32 microg/ml incubated for overnight by microbroth dilution checkerboard assay; type: functional, organism-based; conditions: dose 32.0 µg/ml
How it was run: (§2)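 Checkerboard microdilution under MIC conditions (TSB, overnight, 37 °C). Two-fold series of each agent were combined on one plate before bacteria were added, and single-agent MICs were measured on the same plate. FIC = sum of combination MIC/alone MIC for each agent, taken from the most synergistic well. Three independent repeats, mean ± SD. ≤0.5 was taken as strong synergy and 0.5–<1 as weak.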

Escherichia coli [8] = experiment: Synergistic antibacterial activity against Escherichia coli NCTC 12923 assessed as reduction in rifampicin MIC at 32 microg/ml incubated for overnight by microbroth dilution checkerboard assay; type: functional, organism-based; conditions: dose 32.0 µg/ml; how it was run: as §2
Klebsiella pneumoniae [9] = experiment: Synergistic antibacterial activity against Klebsiella pneumoniae NCTC 13368 assessed as fractional inhibitory concentration index incubated for overnight in presence of rifampicin by microbroth dilution checker board assay; type: functional; how it was run: as §2
Cell membrane [10] = experiment: Induction of outer membrane permeabilization in Acinetobacter baumannii AYE assessed as increase fluorescence intensity by measuring NPN uptake factor measured immediately for 2 hrs by fluorescence based analysis; type: subcellular; how it was run: as §1
Klebsiella pneumoniae [11] = experiment: Synergistic antibacterial activity against Klebsiella pneumoniae M6 assessed as reduction in rifampicin MIC at 8 to 32 microg/ml incubated for overnight by microbroth dilution checkerboard assay; type: functional, organism-based; conditions: dose 8-32 µg/ml
How it was run: (§3)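 Broth microdilution in Tryptic Soy Broth, with rifampicin in a 2-fold dilution series combined with the second agent. Bacteria were grown overnight in TSB, back-diluted, then incubated with the compounds overnight at 37 °C. MIC was taken as the lowest concentration with no visible growth (<0.1 OD600).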

Cell membrane [12] = experiment: Induction of outer membrane permeabilization in Acinetobacter baumannii ATCC 17978 assessed as increase fluorescence intensity by measuring NPN uptake factor measured immediately for 2 hrs by fluorescence based analysis; type: subcellular; how it was run: as §1
Pseudomonas aeruginosa [13] = experiment: Synergistic antibacterial activity against Pseudomonas aeruginosa NCTC 13437 assessed as reduction in rifampicin MIC at 8 to 32 microg/ml incubated for overnight by microbroth dilution checkerboard assay; type: functional, organism-based; conditions: dose 8-32 µg/ml; how it was run: as §3
Klebsiella pneumoniae [14] = experiment: Potentiation of doxycycline induced antibacterial activity against Klebsiella pneumoniae M6; type: functional, organism-based
Pseudomonas aeruginosa [15] = experiment: Potentiation of doxycycline induced antibacterial activity against Pseudomonas aeruginosa PAO1; type: functional, organism-based
Acinetobacter baumannii [16] = experiment: Synergistic antibacterial activity against Acinetobacter baumannii ATCC 17978 assessed as reduction in rifampicin MIC at 32 microg/ml incubated for overnight by microbroth dilution checkerboard assay; type: functional, organism-based; conditions: dose 32.0 µg/ml; how it was run: as §2
Pseudomonas aeruginosa [17] = experiment: Synergistic antibacterial activity against Pseudomonas aeruginosa PAO1 assessed as reduction in rifampicin MIC at 8 to 32 microg/ml incubated for overnight by microbroth dilution checkerboard assay; type: functional, organism-based; conditions: dose 8-32 µg/ml; how it was run: as §3
Pseudomonas aeruginosa [18] = experiment: Synergistic antibacterial activity against Pseudomonas aeruginosa NCTC 13437 assessed as fractional inhibitory concentration index incubated for overnight in presence of rifampicin by microbroth dilution checker board assay; type: functional
How it was run: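 Checkerboard microdilution in Tryptic Soy Broth, run like the MIC assay. Overnight TSB cultures were back-diluted to OD 0.01 and added 1:1 to the combined two-fold series of both agents, then incubated overnight at 37 °C. Growth/no-growth was called at <0.1 OD600. MICs alone were read on the same plates. FIC index came from the most synergistic well; three independent repeats, mean ± SD.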

Klebsiella pneumoniae [19] = experiment: Synergistic antibacterial activity against Klebsiella pneumoniae NCTC 13368 assessed as reduction in rifampicin MIC at 8 to 64 microg/ml incubated for overnight by microbroth dilution checkerboard assay; type: functional, organism-based; conditions: dose 8-64 µg/ml; how it was run: as §2

CCCCCCCCCCNC(=N)NCCCCN
> 1: Activity (Cell membrane [3]) | Activity (Cell membrane [6]) | Activity (Cell membrane [10]) | Activity (Cell membrane [12])
0.1: fractional inhibitory concentration index (FICI) (Klebsiella pneumoniae [9])
0.15: fractional inhibitory concentration index (FICI) (Pseudomonas aeruginosa [18])
active: Activity (Klebsiella pneumoniae [1]) | Activity (Escherichia coli [4]) | Activity (Pseudomonas aeruginosa [5]) | Activity (Acinetobacter baumannii [7]) | Activity (Escherichia coli [8]) | Activity (Klebsiella pneumoniae [11]) | Activity (Pseudomonas aeruginosa [13]) | Activity (Klebsiella pneumoniae [14]) | Activity (Pseudomonas aeruginosa [15]) | Activity (Acinetobacter baumannii [16]) | Activity (Pseudomonas aeruginosa [17]) | Activity (Klebsiella pneumoniae [19])
Non-Toxic: Activity [2]
